Data as given in ChEMBL document CHEMBL1629660, “Pharmacodynamics of tigecycline against phenotypically diverse Staphylococcus aureus isolates in a murine thigh model” (Antimicrob Agents Chemother, 2009).
Converted amounts (≈) assume the structure as drawn.

Tests used:
Staphylococcus aureus [1] = test: Antimicrobial activity against Community-acquired methicillin-resistant Staphylococcus aureus isolate 156 by broth microdilution method; format: functional
Procedure, shortened: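 Tigecycline MIC by CLSI broth microdilution, run in triplicate; modal MIC reported. Isolates stored at –80°C in double-strength skim milk and subcultured twice on Trypticase soy agar with 5% sheep blood before use.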

[2] = Cmax in neutropenic ICR mouse infected with Staphylococcus aureus ATCC 29213 at 50 mg/kg, sc by HPLC; format: ADME, organism-based; design: dose 50 mg/kg, route subcutaneous; conditions: in vivo
Procedure, shortened: (§1)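 Neutropenic female ICR mice (cyclophosphamide 150 and 100 mg/kg ip, 4 days and 1 day before inoculation), both thighs inoculated im with ~10^7 CFU/ml of ATCC 29213. Single sc doses of 50, 25, 12.5 or 6.25 mg/kg. Cardiac blood taken from groups of six at 8–12 times over 0.5–24 h. Serum measured by HPLC (linear 0.05–5 µg/ml). Two-compartment fit by nonlinear least squares; AUC by trapezoidal rule.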

[3] = Cmax in neutropenic ICR mouse infected with Staphylococcus aureus ATCC 29213 at 12.5 mg/kg, sc by HPLC; format: ADME, organism-based; design: dose 12.5 mg/kg, route subcutaneous; conditions: in vivo; procedure, shortened: as §1
[4] = Tmax in neutropenic ICR mouse infected with Staphylococcus aureus ATCC 29213 at 50 mg/kg, sc by HPLC; format: ADME, organism-based; design: dose 50 mg/kg, route subcutaneous; conditions: in vivo; procedure, shortened: as §1
[5] = Tmax in neutropenic ICR mouse infected with Staphylococcus aureus ATCC 29213 at 6.25 mg/kg, sc by HPLC; format: ADME, organism-based; design: dose 6.25 mg/kg, route subcutaneous; conditions: in vivo; procedure, shortened: as §1
[6] = AUC (0 to 24 hrs) in neutropenic ICR mouse infected with Staphylococcus aureus ATCC 29213 at 25 mg/kg, sc by HPLC; format: ADME, organism-based; design: time < 24 hr, dose 25 mg/kg, route subcutaneous; conditions: plasma; procedure, shortened: as §1
[7] = Elimination half life in neutropenic ICR mouse infected with methicillin-sensitive Staphylococcus aureus ATCC 29213 at 12.5 mg/kg, sc by HPLC; format: ADME, organism-based; design: dose 12.5 mg/kg, route subcutaneous; conditions: in vivo, read-out: beta t1/2 (converted); procedure, shortened: as §1
[8] = Protein binding in methicillin-sensitive Staphylococcus aureus ATCC 29213-infected neutropenic ICR mouse serum at 25 mg/kg, sc by HPLC; format: ADME, organism-based; design: dose 25 mg/kg, route subcutaneous; conditions: read-out: PB (converted)
[9] = fAUC/MIC in community acquired methicillin-resistant Staphylococcus aureus isolate 144-infected neutropenic ICR mouse at 80% effective exposure index; format: functional
Procedure, shortened: (§2)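 Single-dose serum PK in infected neutropenic mice (sc 6.25–50 mg/kg; HPLC; two-compartment fit; AUC by trapezoidal rule; lower doses simulated). Free fraction from ultrafiltration of spiked mouse serum, in triplicate. Free exposures divided by modal MIC and plotted against 24-h log10 CFU change with a sigmoidal Emax model; EI50, EI80 and stasis values read from the fitted curves.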

[10] = fAUC/MIC in community acquired methicillin-resistant Staphylococcus aureus isolate 147-infected neutropenic ICR mouse at 80% effective exposure index; format: functional; procedure, shortened: as §2
[11] = fAUC/MIC in hospital-acquired methicillin-resistant Staphylococcus aureus isolate 56-infected neutropenic ICR mouse at 50% effective exposure index; format: functional; procedure, shortened: as §2
[12] = fAUC/MIC in hospital-acquired methicillin-resistant Staphylococcus aureus isolate 152-infected neutropenic ICR mouse at 50% effective exposure index; format: functional; procedure, shortened: as §2
[13] = fAUC/MIC in community acquired methicillin-resistant Staphylococcus aureus isolate 144-infected neutropenic ICR mouse at 50% effective exposure index; format: functional; procedure, shortened: as §2
[14] = fAUC/MIC in methicillin-sensitive Staphylococcus aureus ATCC 25923-infected neutropenic ICR mouse at stasis dose; format: functional; procedure, shortened: as §2
[15] = fAUC/MIC in hospital-acquired methicillin-resistant Staphylococcus aureus isolate 152-infected neutropenic ICR mouse at stasis dose; format: functional; procedure, shortened: as §2
Staphylococcus aureus [16] = test: Antimicrobial activity against community acquired methicillin-resistant Staphylococcus aureus isolate 147 infected in neutropenic ICR mouse assessed as change in bacterial load after 24 hrs; format: functional
Procedure, shortened: (§3)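 Female ICR mice (~25 g) made neutropenic with cyclophosphamide 150 and 100 mg/kg ip, 4 and 1 days before infection. Each thigh inoculated im with 0.1 ml of ~10^7 CFU/ml from an overnight subculture. Tigecycline sc (0.2 ml) given 2 h later as single or multiple doses of 1.56–50 mg/kg, 1.56–400 mg/kg/day, 3 mice/group. Saline-injected controls. Thighs harvested at 24 h, homogenized in saline, plated on blood agar; log10 CFU change vs 0-h controls.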

Staphylococcus aureus [17] = test: Antimicrobial activity against community acquired methicillin-resistant Staphylococcus aureus isolate 156 infected in neutropenic ICR mouse assessed as change in bacterial load after 24 hrs; format: functional; procedure, shortened: as §3
Staphylococcus aureus [18] = test: Antimicrobial activity against community acquired methicillin-resistant Staphylococcus aureus isolate 156 infected in immunocompetent ICR mouse assessed as reduction in bacterial load at […] after 24 hrs; format: functional
Procedure, shortened: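 Non-neutropenic ICR mice (no cyclophosphamide). Each thigh inoculated im with 0.1 ml of ~10^8 CFU/ml. Tigecycline given sc once daily at 1.56, 3.13, 6.25 or 12.5 mg/kg starting 2 h post-infection, 3 mice/group. Thighs harvested at 24 h, homogenized, plated on blood agar; log10 CFU change vs 0-h controls.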

[19] = fAUC/MIC in community acquired methicillin-resistant Staphylococcus aureus isolate 156 infected-immunocompetent ICR mouse at 1.56 […], sc QD; format: functional
Procedure, shortened: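 Derived from neutropenic-mouse serum PK (HPLC, two-compartment fit) with ultrafiltration protein-binding correction, divided by modal MIC.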

[20] = fAUC/MIC in community acquired methicillin-resistant Staphylococcus aureus isolate 156 infected-immunocompetent ICR mouse at […], sc QD; format: functional
[21] = Plasma protein binding in mouse; format: ADME, cell-free; conditions: read-out: PPB (converted)
[22] = AUC in neutropenic ICR mouse infected with Staphylococcus aureus ATCC 29213 at 6.25 to 50 mg/kg, sc; format: ADME, organism-based; design: dose 6.25-50 mg/kg, route subcutaneous; conditions: plasma; procedure, shortened: as §1
[23] = r2 of fT>MIC in methicillin-sensitive Staphylococcus aureus ATCC 25923-infected neutropenic ICR mouse
[24] = r2 for fAUC/MIC in methicillin-sensitive Staphylococcus aureus ATCC 25923-infected neutropenic ICR mouse
[25] = r2 of fAUC/MIC in hospital-acquired methicillin-resistant Staphylococcus aureus isolate 56-infected neutropenic ICR mouse
[26] = r2 of fCmax/MIC in hospital-acquired methicillin-resistant Staphylococcus aureus isolate 56-infected neutropenic ICR mouse
[27] = r2 for fAUC/MIC in hospital-acquired methicillin-resistant Staphylococcus aureus isolate 152-infected neutropenic ICR mouse
[28] = r2 for fAUC/MIC in community acquired methicillin-resistant Staphylococcus aureus isolate 144-infected neutropenic ICR mouse
[29] = Protein binding in methicillin-sensitive Staphylococcus aureus ATCC 29213-infected neutropenic ICR mouse serum at 12 µg/ml by HPLC; conditions: read-out: PB (converted)
[30] = Protein binding in methicillin-sensitive Staphylococcus aureus ATCC 29213-infected neutropenic ICR mouse serum at 1.5 µg/ml by HPLC; conditions: read-out: PB (converted)

SMILES: CN(C)c1cc(NC(=O)CNC(C)(C)C)c(O)c2c1C[C@H]1C[C@H]3[C@H](N(C)C)C(O)=C(C(N)=O)C(=O)[C@@]3(O)C(O)=C1C2=O [TIGECYCLINE]
- MIC (Staphylococcus aureus [1]): 0.125 µg/mL (≈ 0.213 µM)
- Cmax [2]: 12200 ng/mL
- Cmax [3]: 2380 ng/mL
- Tmax [4]: 44.4 min
- Tmax [5]: 4.8 min
- AUC(0-t) at 24 h [6]: 25200 ng·h/mL
- half-life [7]: 603 min
- fraction unbound [8]: 0.075
- fAUC/MIC [9]: 3.2
- fAUC/MIC [10]: 3.5
- fAUC/MIC [11]: 2.5
- fAUC/MIC [12]: 1.5
- fAUC/MIC [13]: 2.2
- fAUC/MIC [14]: 5.3
- fAUC/MIC [15]: 1.6
- log10CFU/ml (Staphylococcus aureus [16]): 1.8
- log10CFU/ml (Staphylococcus aureus [17]): 2.1
- log10cfu (Staphylococcus aureus [18]): 1.8
- fAUC/MIC [19]: 1.8
- fAUC/MIC [20]: 3.6
- fraction unbound [21]: 0.188
- AUC [22]: 1200 ng·h/mL
- r2 [23]: 0.872%
- r2 [24]: 0.877
- r2 [25]: 0.957
- r2 [26]: 0.704
- r2 [27]: 0.997
- r2 [28]: 0.954
- fraction unbound [29]: 0.08
- fraction unbound [30]: 0.173
